ChEMBL document CHEMBL1125326, “Potent gonadotropin releasing hormone antagonists with low histamine-releasing activity” (J Med Chem, 1992)
Converted amounts (≈) assume the structure as drawn. Non-standard residues stand in square brackets, D forms with d. Residues, ends and D or L forms follow the SMILES beside them. d(hArg(Et2)) = CCN=C(NCC)NCCCC[C@@H](N)C(=O)O; dPhe(4-Cl) = N[C@H](Cc1ccc(Cl)cc1)C(=O)O; dPhe(4-F) = N[C@H](Cc1ccc(F)cc1)C(=O)O; d2Nal = N[C@H](Cc1ccc2ccccc2c1)C(=O)O

Columns and labels:
Rattus norvegicus [1] = species: Rattus norvegicus; assay: Evaluated for the release of histamine in rats (based on 10 animals per dose group); assay type: functional, organism-based
Rattus norvegicus [2] = assay: Evaluated for the anti-ovulatory activity (rats were injected subcutaneously at noon on proestrus); assay type: functional
Summary of the method: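 Female rats with at least two consecutive normal 4-day cycles, confirmed by vaginal lavage cytology, were dosed once s.c. at noon on proestrus in 50% propylene glycol/0.9% saline. On the morning of expected estrus, the oviducts were examined for ovulated eggs, which were counted. The effective dose came from % females ovulating plotted against log dose, usually with ≥3 dose groups (10 rats per group total).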

| EC50 (Rattus norvegicus [1]) | SMILES | ED50 (Rattus norvegicus [2]) |
| --- | --- | --- |
| 6.2 µg/mL (≈ 4.27 µM) | CC(=O)N[C@H](Cc1ccc2ccccc2c1)C(=O)N[C@H](Cc1ccc(F)cc1)C(=O)N[C@H](Cc1cccnc1)C(=O)N[C@@H](CO)C(=O)N[C@@H](CCCN=C(N)N)C(=O)N[C@H](Cc1cccnc1)C(=O)N[C@@H](CC(C)C)C(=O)N[C@@H](CCCCNC1=NCCCN1)C(=O)N1CCC[C@H]1C(=O)N[C@H](C)C(N)=O | 0.5 µg |
| 20 µg/mL (≈ 13.5 µM) | CC(=O)N[C@H](Cc1ccc2ccccc2c1)C(=O)N[C@H](Cc1ccc(Cl)cc1)C(=O)N[C@H](Cc1cccnc1)C(=O)N[C@@H](CO)C(=O)N[C@@H](Cc1ccc(O)cc1)C(=O)N[C@H](Cc1cccnc1)C(=O)N[C@@H](CC(C)C)C(=O)N[C@@H](CCCCNC1=NCCCN1)C(=O)N1CCC[C@H]1C(=O)N[C@H](C)C(N)=O | 0.68 µg |
| 16 µg/mL (≈ 10.2 µM) | CC/N=C(\NCC)NCCCC[C@H](NC(=O)[C@H](CC(C)C)NC(=O)[C@@H](Cc1c[nH]c2ccccc12)NC(=O)[C@H](Cc1ccc(O)cc1)NC(=O)[C@H](CO)NC(=O)[C@@H](Cc1c[nH]c2ccccc12)NC(=O)[C@@H](Cc1ccc(Cl)cc1)NC(=O)[C@@H](Cc1ccc2ccccc2c1)NC(C)=O)C(=O)N1CCC[C@H]1C(=O)N[C@H](C)C(N)=O | ~0.9 µg |
| 0.81 µg/mL (≈ 0.524 µM) | CC(=O)N[C@H](Cc1ccc2ccccc2c1)C(=O)N[C@H](Cc1ccc(Cl)cc1)C(=O)N[C@H](Cc1c[nH]c2ccccc12)C(=O)N[C@@H](CO)C(=O)N[C@@H](CCCN=C(N)N)C(=O)N[C@H](Cc1c[nH]c2ccccc12)C(=O)N[C@@H](CC(C)C)C(=O)N[C@@H](CCCCNC1=NCCCN1)C(=O)N1CCC[C@H]1C(=O)N[C@H](C)C(N)=O | >2 µg |
| < 0.01 µg/mL | CC/N=C(\NCC)NCCCC[C@@H](NC(=O)[C@H](Cc1ccc(O)cc1)NC(=O)[C@H](CO)NC(=O)[C@@H](Cc1cccnc1)NC(=O)[C@@H](Cc1ccc(Cl)cc1)NC(=O)[C@@H](Cc1ccc2ccccc2c1)NC(C)=O)C(=O)N[C@@H](Cc1ccccc1)C(=O)N[C@@H](CCCN=C(N)N)C(=O)N1CCC[C@H]1C(=O)N[C@H](C)C(N)=O | 0.5 µg |
| 0.41 µg/mL (≈ 0.267 µM) | CC(=O)N[C@H](Cc1ccc2ccccc2c1)C(=O)N[C@H](Cc1ccc(Cl)cc1)C(=O)N[C@H](Cc1c[nH]c2ccccc12)C(=O)N[C@@H](CO)C(=O)N[C@@H](Cc1ccc(O)cc1)C(=O)N[C@H](CCCCNC1=NCCCN1)C(=O)N[C@@H](CC(C)C)C(=O)N[C@@H](CCCCN=C(N)N)C(=O)N1CCC[C@H]1C(=O)N[C@H](C)C(N)=O | 0.56 µg |
| 196 µg/mL (≈ 131 µM) | CC/N=C(\NCC)NCCCC[C@H](NC(=O)[C@H](CC(C)C)NC(=O)[C@@H](Cc1cccnc1)NC(=O)[C@H](Cc1ccc(O)cc1)NC(=O)[C@H](CO)NC(=O)[C@@H](Cc1cccnc1)NC(=O)[C@@H](Cc1ccc(Cl)cc1)NC(=O)[C@@H](Cc1ccc2ccccc2c1)NC(C)=O)C(=O)N1CCC[C@H]1C(=O)N[C@H](C)C(N)=O | 0.6 µg |
| 1.5 µg/mL (≈ 1.02 µM) | CC(=O)N[C@H](Cc1ccc2ccccc2c1)C(=O)N[C@H](Cc1ccc(Cl)cc1)C(=O)N[C@H](Cc1cccnc1)C(=O)N[C@@H](CO)C(=O)N[C@@H](CCCN=C(N)N)C(=O)N[C@H](Cc1cccnc1)C(=O)N[C@@H](CC(C)C)C(=O)N[C@@H](CCCCNC1=NCCCN1)C(=O)N1CCC[C@H]1C(=O)N[C@H](C)C(N)=O | 0.295 µg |
| 23.6 µg/mL (≈ 15.9 µM) | CC/N=C(\NCC)NCCCC[C@H](NC(=O)[C@H](CC(C)C)NC(=O)[C@@H](Cc1cccnc1)NC(=O)[C@H](CCCN=C(N)N)NC(=O)[C@H](CO)NC(=O)[C@@H](Cc1cccnc1)NC(=O)[C@@H](Cc1ccc(Cl)cc1)NC(=O)[C@@H](Cc1ccc2ccccc2c1)NC(C)=O)C(=O)N1CCC[C@H]1C(=O)N[C@H](C)C(N)=O | 0.425 µg |
| 59 µg/mL (≈ 35.5 µM) | CCCC/N=C(/N)NCCCC[C@@H](NC(=O)[C@H](Cc1ccc(O)cc1)NC(=O)[C@H](CO)NC(=O)[C@@H](Cc1cccnc1)NC(=O)[C@@H](Cc1ccc(F)cc1)NC(=O)[C@@H](Cc1ccc2ccccc2c1)NC(C)=O)C(=O)N[C@@H](CC(C)C)C(=O)N[C@@H](CCCCN=C(NCC(F)(F)F)NCC(F)(F)F)C(=O)N1CCC[C@H]1C(=O)N[C@H](C)C(N)=O | 1 µg |
| 0.18 µg/mL (≈ 0.117 µM) | CCNC(=NCCCC[C@@H](NC(=O)[C@H](Cc1ccc(O)cc1)NC(=O)[C@H](CO)NC(=O)[C@@H](Cc1c[nH]c2ccccc12)NC(=O)[C@@H](Cc1ccc(Cl)cc1)NC(=O)[C@@H](Cc1ccc2ccccc2c1)NC(C)=O)C(=O)N[C@@H](CC(C)C)C(=O)N[C@@H](CCCN=C(N)N)C(=O)N1CCC[C@H]1C(=O)N[C@H](C)C(N)=O)NCC (Ac-[d2Nal][dPhe(4-Cl)][dW]SY[d(hArg(Et2))]LRP[dA]-NH2) | ~0.6 µg |
| 0.51 µg/mL (≈ 0.355 µM) | CC(=O)N[C@H](Cc1ccc2ccccc2c1)C(=O)N[C@H](Cc1ccc(F)cc1)C(=O)N[C@H](Cc1c[nH]c2ccccc12)C(=O)N[C@@H](CO)C(=O)N[C@@H](Cc1ccc(O)cc1)C(=O)N[C@H](CCCN=C(N)N)C(=O)N[C@@H](CC(C)C)C(=O)N[C@@H](CCCN=C(N)N)C(=O)N1CCC[C@H]1C(=O)NCC(N)=O (Ac-[d2Nal][dPhe(4-F)][dW]SY[dR]LRPG-NH2) | 2.4 µg |
